Active and inactive are the calls of the source. The calls are words filed in the database; no cut-off is given here.
Experiments:
[1] = target: T1, Adrenergic receptor alpha-1 (Rattus norvegicus, UniProt P15823+P23944+P43140); assay: Inhibition of [3H]WB-4101 binding to rat cortical Alpha-1 adrenergic receptor in vitro; format: protein assay
T1 sequence (P15823 whole entry): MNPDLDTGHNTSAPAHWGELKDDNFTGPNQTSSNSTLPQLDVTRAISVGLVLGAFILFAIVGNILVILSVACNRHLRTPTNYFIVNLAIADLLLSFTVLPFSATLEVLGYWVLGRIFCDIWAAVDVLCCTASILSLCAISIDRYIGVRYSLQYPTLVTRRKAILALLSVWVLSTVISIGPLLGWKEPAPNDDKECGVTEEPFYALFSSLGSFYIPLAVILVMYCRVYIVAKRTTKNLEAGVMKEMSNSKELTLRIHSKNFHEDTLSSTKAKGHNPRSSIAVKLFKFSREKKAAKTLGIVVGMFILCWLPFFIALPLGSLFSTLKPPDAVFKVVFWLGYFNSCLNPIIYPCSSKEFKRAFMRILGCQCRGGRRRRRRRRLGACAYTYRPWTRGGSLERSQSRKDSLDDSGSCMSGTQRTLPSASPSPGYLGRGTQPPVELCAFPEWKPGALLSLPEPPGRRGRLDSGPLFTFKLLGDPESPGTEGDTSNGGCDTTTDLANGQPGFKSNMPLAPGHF
T1 sequence (P23944 whole entry): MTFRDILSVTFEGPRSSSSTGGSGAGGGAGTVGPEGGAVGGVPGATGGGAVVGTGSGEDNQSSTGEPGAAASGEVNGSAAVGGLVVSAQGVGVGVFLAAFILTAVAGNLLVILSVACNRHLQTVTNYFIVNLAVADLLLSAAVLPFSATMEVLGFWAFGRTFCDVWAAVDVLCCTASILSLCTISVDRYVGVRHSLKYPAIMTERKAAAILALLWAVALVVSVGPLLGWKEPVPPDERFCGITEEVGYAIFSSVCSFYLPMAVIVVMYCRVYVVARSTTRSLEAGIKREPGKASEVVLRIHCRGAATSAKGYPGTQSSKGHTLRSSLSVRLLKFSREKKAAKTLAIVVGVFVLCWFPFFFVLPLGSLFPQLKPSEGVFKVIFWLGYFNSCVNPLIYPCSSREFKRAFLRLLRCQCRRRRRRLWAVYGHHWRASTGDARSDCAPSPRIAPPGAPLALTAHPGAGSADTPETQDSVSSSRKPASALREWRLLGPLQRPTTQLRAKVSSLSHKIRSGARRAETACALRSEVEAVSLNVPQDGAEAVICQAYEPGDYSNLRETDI
T1 sequence (P43140 whole entry): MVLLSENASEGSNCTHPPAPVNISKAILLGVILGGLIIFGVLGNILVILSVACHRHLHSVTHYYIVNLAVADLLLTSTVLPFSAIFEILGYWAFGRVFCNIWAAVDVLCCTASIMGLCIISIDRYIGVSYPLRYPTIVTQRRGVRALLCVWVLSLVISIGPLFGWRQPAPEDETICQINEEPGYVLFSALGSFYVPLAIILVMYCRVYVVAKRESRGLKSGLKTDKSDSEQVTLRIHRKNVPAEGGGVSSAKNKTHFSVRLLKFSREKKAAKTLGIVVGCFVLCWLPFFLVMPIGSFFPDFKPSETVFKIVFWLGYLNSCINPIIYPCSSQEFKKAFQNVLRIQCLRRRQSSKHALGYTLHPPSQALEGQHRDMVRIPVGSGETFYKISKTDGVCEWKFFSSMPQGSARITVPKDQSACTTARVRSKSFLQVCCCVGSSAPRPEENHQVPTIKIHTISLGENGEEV
Outline: (§1)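 Competition binding against tritiated radioligand. Test drug was run at five concentrations in a single experiment, and IC50 (nM) was derived from displacement.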

[2] = tested on: Rattus norvegicus; assay: Effective in vivo peroral dose against induction of catalepsy in rats; format: functional
[3] = target: T2, Sigma non-opioid intracellular receptor 1 (Rattus norvegicus, UniProt Q9R0C9); assay: Displacement of (+)-[3H]-3-PPP from rat cortical sigma site; outline: as §1
T2 sequence (Q9R0C9 whole entry): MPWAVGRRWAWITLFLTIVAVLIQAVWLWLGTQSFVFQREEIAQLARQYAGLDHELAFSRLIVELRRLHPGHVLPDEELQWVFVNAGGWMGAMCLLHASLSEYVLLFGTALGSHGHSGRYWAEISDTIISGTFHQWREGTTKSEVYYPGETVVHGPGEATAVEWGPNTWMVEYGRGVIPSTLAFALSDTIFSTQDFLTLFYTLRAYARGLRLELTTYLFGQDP

[4] = species: Rattus norvegicus; assay: Effective peroral dose for inhibition of conditioned avoidance response in rats; format: functional; conditions: po
[5] = target: D(2) dopamine receptor (Rattus norvegicus, UniProt P61169); assay: In vitro inhibitory against radioligand [3H]spiperone binding to rat striatal Dopamine receptor D2; outline: as §1
Sequence of D(2) dopamine receptor (P61169 whole entry): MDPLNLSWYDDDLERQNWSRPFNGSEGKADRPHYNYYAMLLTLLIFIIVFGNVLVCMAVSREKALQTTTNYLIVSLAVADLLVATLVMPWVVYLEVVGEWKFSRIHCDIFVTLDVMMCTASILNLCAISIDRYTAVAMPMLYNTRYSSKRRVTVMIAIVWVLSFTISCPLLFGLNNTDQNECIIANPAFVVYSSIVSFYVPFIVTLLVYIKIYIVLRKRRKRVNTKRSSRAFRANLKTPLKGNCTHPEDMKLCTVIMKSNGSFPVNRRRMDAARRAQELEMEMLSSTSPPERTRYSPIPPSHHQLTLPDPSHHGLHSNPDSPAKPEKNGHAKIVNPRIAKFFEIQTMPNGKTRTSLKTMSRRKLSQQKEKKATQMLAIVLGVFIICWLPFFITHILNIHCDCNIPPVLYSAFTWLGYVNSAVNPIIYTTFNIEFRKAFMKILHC

[6] = species: Rattus norvegicus; assay: Inhibition of apomorphine-induced stereotypy in rats via peroral route; format: functional
[7] = target: T2, Sigma non-opioid intracellular receptor 1; assay: Compound was tested in vitro for its ability to displace radioligand (+)-[3H]-3-PPP from rat cortical sigma receptor
[8] = target: T1, Adrenergic receptor alpha-1; assay: In vitro inhibitory concentration against radioligand [3H]WB-4101 binding to rat cortical alpha-1 adrenergic receptor; format: protein assay
[9] = species: Rattus norvegicus; assay: Effective dose for inhibition of spontaneous motor activity in rats; format: functional
[10] = species: Rattus norvegicus; assay: Effective dose for ethanol potentiation in rats; format: functional
[11] = species: Mus musculus; assay: Effective dose for inhibition of norepinephrine induced lethality in mouse; format: functional
[12] = species: Rattus norvegicus; assay: Effective dose for motor incoordination in rats was determined by rotarod method; format: functional
[13] = tested on: Rattus norvegicus; assay: Effective dose for reversal of trifluoperazine-induced catalepsy in rats; I=Inactive (ED50 mg/Kg); format: functional, organism-based
[14] = species: Mus musculus; assay: Effective dose for inhibition of physostigmine induced lethality in mouse; format: functional
[15] = target: T1, Adrenergic receptor alpha-1; assay: Inhibitory concentration against radioligand [3H]-WB- 4101 binding to rat cortical Alpha-1 adrenergic receptor; format: protein assay; outline: as §1
[16] = Rattus norvegicus, po, read-out: ED50

IC50 [1] [nM]	IC50 [3] [nM]	IC50 [5] [nM]	SMILES	ED50 [2, 16] [mg/kg]	ED50 [4] [mg/kg]	ED50 [6, 16] [mg/kg]	also measured
> 1000	370	3750	CCC(O)(CCCN1CCN(c2ncc(F)cn2)CC1)c1ccc(F)cc1 (stereo not given)	> 100	48.5	> 50	
1420	22	5660	OC(CCCN1CCN(c2ncc(Cl)cn2)CC1)c1ccc(F)cc1 (stereo not given)	148	87.1	> 100	
			O=C(CCN1CCN(c2ncc(F)cn2)CC1)c1ccc(F)cc1		> 100	> 100	IC50 [7]: 69 nM; IC50 [8]: 523 nM
			O=C(CCCN1CCC(O)(c2ccc(Cl)cc2)CC1)c1ccc(F)cc1 [HALOPERIDOL]	0.58	2.8	0.5	ED50 [9]: 0.73 mg/kg; ED50 [10]: 0.28 mg/kg; ED50 [11]: 26 mg/kg; ED50 [12]: 5.2 mg/kg; Activity [13]: inactive; ED50 [14]: > 80 mg/kg
72	85	2190	O=C(CCCN1CCN(c2ncc(Br)cn2)CC1)c1ccc(F)cc1		> 100		
22	81		O/N=C(\CCCN1CCN(c2ncc(F)cn2)CC1)c1ccc(F)cc1		> 100		
814	160	> 1000	OC(CCN1CCN(c2ncc(F)cn2)CC1)c1ccc(F)cc1 (stereo not given)		> 100	> 100	
162	130	1380	OC(CCCN1CCN(c2ncccn2)CC1)c1ccc(F)cc1 (stereo not given)	> 100	25	32.3	
	110	2120	CC(O)(CCCN1CCN(c2ncc(F)cn2)CC1)c1ccc(F)cc1 (stereo not given)	> 100	> 25	> 50	
230		415	CCC(O)(CCCN1CCN(c2ncccn2)CC1)c1ccc(F)cc1 (stereo not given)		> 100	> 100	
1500	26	> 1000	OC(CCCN1CCN(c2ncc(Br)cn2)CC1)c1ccc(F)cc1 (stereo not given)	108	50	> 65	
> 1000	> 1000	> 1000	Oc1nc(N2CCN(CCCC(O)c3ccc(F)cc3)CC2)ncc1F (stereo not given)		> 100	> 100	
			O[C@@H](CCCN1CCN(c2ncc(F)cn2)CC1)c1ccc(F)cc1 [BMY-14802]				ED50 [2]: 38.1 mg/kg; ED50 [6]: 25.4 mg/kg; IC50 [15]: 570 nM
375	> 1000	1700	Fc1ccc(/C=C(\CCN2CCN(c3ncccn3)CC2)c2ccc(F)cc2)cc1		> 100		

From ChEMBL document CHEMBL1126099, “Synthesis and biological characterization of alpha-(4-fluorophenyl)-4-(5-fluoro-2-pyrimidinyl)-1-piperazinebutanol and analogues as potential atypical antipsychotic agents” (J Med Chem, 1992)
